Calls of active or inactive are those of the source. The calls are words filed in the database; no cut-off is given here.
How the values were obtained:
[1] = Inhibition of HCV NS5B polymerase; set-up: species or system Hepacivirus hominis
Procedure, shortened: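 N-terminally tagged full-length NS5B construct; IC50 values are the mean of duplicate measurements on two separate weighings.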

Hepatitis C virus [2] = experiment: Inhibition of subgenomic HCV RNA replication in Huh7 cells by cell-based replicon assay; format: functional, organism-based, Hepacivirus hominis; conditions: Huh-7
Procedure, shortened: (§1)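 Subgenomic HCV RNA replicon in Huh-7 cells. Replicon RNA was quantified by RT-PCR and normalized to cellular GAPDH mRNA. EC50 runs were done in duplicate on two separate weighings.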

Enterovirus C = experiment: Inhibition of poliovirus RNA-dependent RNA polymerase at 200 to 250 uM
Bos taurus = species: Bos taurus; experiment: Inhibition of calf thymus DNA-dependent RNA polymerase 2 at 200 to 250 uM
Hepatitis C virus [3] = experiment: Inhibition of subgenomic HCV RNA replication in Huh7 cells at 74 uM by cell-based replicon assay; format: functional, Hepacivirus hominis; conditions: Huh-7; procedure, shortened: as §1
[4] = Distribution coefficient, log D at pH 7.2; format: physicochemical; conditions: octanol/water
Procedure, shortened: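 Shake-flask partitioning between octanol and 100 mM phosphate buffer, pH 7.2; reported as log D(oct/buffer).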

[5] = Solubility in phosphate buffer at pH 7.2; format: physicochemical
Procedure, shortened: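 Solubility measured in phosphate buffer at pH 7.2.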

[6] = Cytotoxicity against Huh7 cells; format: cell-based; conditions: human, huh-7
Hepatitis C virus [7] = experiment: Inhibition of subgenomic HCV RNA replication in Huh7 cells at 3.4 uM by cell-based replicon assay; format: functional, Hepacivirus hominis; conditions: Huh-7; procedure, shortened: as §1

Row | Compound | IC50 [1] [µM] | EC50 (Hepatitis C virus [2]) [µM] | inhibition (Enterovirus C) [%] | Activity (Bos taurus) | other results
1 | Cc1nc([C@H](Cc2ccc(O)cc2)NC(=O)c2ccc3c(c2)nc(-c2ccoc2)n3C2CCCCC2)cs1 | 3.3 | 7.4 | < 50 | Active | 
2 | NC(=O)[C@H](Cc1c[nH]c2ccc(O)cc12)NC(=O)c1ccc2c(c1)nc(-c1ccoc1)n2C1CCCCC1 | 0.22 | 8 |  |  | 
3 | O=C(N[C@@H](Cc1c[nH]c2ccc(O)cc12)C(=O)O)c1ccc2c(c1)nc(-c1ccoc1)n2C1CCCCC1 | 0.05 | > 74 |  |  | inhibition at 74 µM (Hepatitis C virus [3]): 37%; logD [4]: 0.45; solubility [5]: > 850 µg/mL
4 | CC(C)[C@H](Cc1ccc(O)cc1)NC(=O)c1ccc2c(c1)nc(-c1ccoc1)n2C1CCCCC1 | 4.3 | 3.5 |  |  | logD [4]: 3.4
5 | O=C(O)c1ccc2c(c1)nc(-c1ccoc1)n2C1CCCCC1 | 1.6 |  |  |  | 
6 | CN1CCN(C(=O)[C@H](Cc2ccc(O)cc2)NC(=O)c2ccc3c(c2)nc(-c2ccoc2)n3C2CCCCC2)CC1 | 11 | > 9 |  |  | 
7 | CC(=O)Nc1nc([C@H](Cc2ccc(O)cc2)NC(=O)c2ccc3c(c2)nc(-c2ccoc2)n3C2CCCCC2)c[nH]1 | 4.2 |  | < 50 | Active | 
8 | Cc1nc([C@H](Cc2c[nH]c3ccc(O)cc23)NC(=O)c2ccc3c(c2)nc(-c2ccoc2)n3C2CCCCC2)cs1 | 0.3 | 2.4 | < 50 | Active | logD [4]: 4.6; solubility [5]: < 0.1 µg/mL
9 | NC(=O)[C@H](Cc1ccc(O)cc1)NC(=O)c1ccc2c(c1)nc(-c1ccoc1)n2C1CCCCC1 | 0.8 | 13 |  |  | logD [4]: 3.1
10 | CNc1nc([C@H](Cc2c[nH]c3ccc(O)cc23)NC(=O)c2ccc3c(c2)nc(-c2ccoc2)n3C2CCCCC2)cs1 | 0.5 | 3 | < 50 | Active | 
11 | CC(=O)Nc1nc([C@H](Cc2ccc(O)cc2)NC(=O)c2ccc3c(c2)nc(-c2ccoc2)n3C2CCCCC2)cs1 | 4.8 | 2.4 | < 50 | Active | 
12 | O=C(N[C@@H](Cc1ccc(O)cc1)c1cscn1)c1ccc2c(c1)nc(-c1ccoc1)n2C1CCCCC1 | 6.6 | 4.3 | < 50 | Active | 
13 | COc1ccc(CCNC(=O)c2ccc3c(c2)nc(-c2ccccn2)n3C2CCCCC2)cc1OC | 12 |  |  |  | 
14 | O=C(N[C@@H](Cc1ccc(O)cc1)C(=O)NCc1ccccn1)c1ccc2c(c1)nc(-c1ccoc1)n2C1CCCCC1 | 2.7 | 10 |  |  | 
15 | COC(=O)[C@H](Cc1c[nH]c2ccc(O)cc12)NC(=O)c1ccc2c(c1)nc(-c1ccoc1)n2C1CCCCC1 | 0.38 |  |  |  | Activity [6]: Toxic; inhibition at 3.4 µM (Hepatitis C virus [7]): 30%
16 | Nc1nc([C@H](Cc2ccc(O)cc2)NC(=O)c2ccc3c(c2)nc(-c2ccoc2)n3C2CCCCC2)cs1 | 1.3 |  | < 50 | Active | 
17 | O=C(O)COc1ccc2[nH]cc(C[C@H](NC(=O)c3ccc4c(c3)nc(-c3ccoc3)n4C3CCCCC3)C(=O)O)c2c1 | 0.027 | 64 |  |  | logD [4]: -1.6; solubility [5]: > 850 µg/mL

Row | Compound | IC50 [1] [µM] | EC50 (Hepatitis C virus [2]) [µM] | inhibition (Enterovirus C) [%] | Activity (Bos taurus) | other results
18 | CC(=O)Nc1nc([C@H](Cc2c[nH]c3ccc(O)cc23)NC(=O)c2ccc3c(c2)nc(-c2ccoc2)n3C2CCCCC2)cs1 | 0.55 | 5.8 | < 50 | Active | 
19 | O=C(N[C@@H](Cc1ccc(O)cc1)C(=O)Nc1cccnc1)c1ccc2c(c1)nc(-c1ccoc1)n2C1CCCCC1 | 3 | 6 |  |  | 
20 | CN(C)c1nc([C@H](Cc2c[nH]c3ccc(O)cc23)NC(=O)c2ccc3c(c2)nc(-c2ccoc2)n3C2CCCCC2)cs1 | 0.9 | 3.7 | < 50 | Active | 
21 | Nc1nc([C@H](Cc2c[nH]c3ccc(O)cc23)NC(=O)c2ccc3c(c2)nc(-c2ccoc2)n3C2CCCCC2)cs1 | 0.19 | 5.7 | < 50 | Active | 
22 | CN(C)C(=O)[C@H](Cc1ccc(O)cc1)NC(=O)c1ccc2c(c1)nc(-c1ccoc1)n2C1CCCCC1 | 4.9 |  |  |  | 
23 | O=C(N[C@@H](Cc1c[nH]c2ccc(O)cc12)c1cscn1)c1ccc2c(c1)nc(-c1ccoc1)n2C1CCCCC1 | 0.3 | 1.7 | < 50 | Active | logD [4]: 3.8
24 | O=C(N[C@@H](Cc1ccc(O)cc1)C(=O)N1CCOCC1)c1ccc2c(c1)nc(-c1ccoc1)n2C1CCCCC1 | 9.5 |  |  |  | 
25 | CNc1nc([C@H](Cc2ccc(O)cc2)NC(=O)c2ccc3c(c2)nc(-c2ccoc2)n3C2CCCCC2)cs1 | 2.8 | 7.1 | < 50 | Active | 
26 | CN(C)CCCNC(=O)[C@H](Cc1ccc(O)cc1)NC(=O)c1ccc2c(c1)nc(-c1ccoc1)n2C1CCCCC1 | 1.9 |  |  |  | 
27 | O=C(N[C@@H](Cc1ccc(O)cc1)C(=O)NCc1cccnc1)c1ccc2c(c1)nc(-c1ccoc1)n2C1CCCCC1 | 2.6 | 16 |  |  | 
28 | O=C(N[C@@H](Cc1ccc(O)cc1)C(=O)NCCN1CCOCC1)c1ccc2c(c1)nc(-c1ccoc1)n2C1CCCCC1 | 3.2 | > 13 |  |  | 
29 | O=C(N[C@@H](Cc1ccc(O)cc1)C(=O)NCc1ccncc1)c1ccc2c(c1)nc(-c1ccoc1)n2C1CCCCC1 | 3.7 | > 9 |  |  | 
30 | Cn1cc(C[C@H](NC(=O)c2ccc3c(c2)nc(-c2ccoc2)n3C2CCCCC2)c2csc(N)n2)c2cc(O)ccc21 | 0.9 | 3.4 | < 50 | Active | 
31 | O=C(N[C@@H](Cc1ccc(O)cc1)C(=O)O)c1ccc2c(c1)nc(-c1ccoc1)n2C1CCCCC1 | 0.5 | 48 |  |  | Activity [6]: Not Active
32 | CN(C)CCNC(=O)[C@H](Cc1ccc(O)cc1)NC(=O)c1ccc2c(c1)nc(-c1ccoc1)n2C1CCCCC1 | 2.1 |  |  |  | 
33 | CN(C)c1nc([C@H](Cc2ccc(O)cc2)NC(=O)c2ccc3c(c2)nc(-c2ccoc2)n3C2CCCCC2)cs1 | 5.1 | 8.3 | < 50 | Active | 

— ChEMBL document CHEMBL1149312, “Non-nucleoside benzimidazole-based allosteric inhibitors of the hepatitis C virus NS5B polymerase: inhibition of subgenomic hepatitis C virus RNA replicons in Huh-7 cells” (J Med Chem, 2004)
